Six compounds from ChEMBL document CHEMBL2331445, “Chemical, biochemical and microbiological properties of a brominated nitrovinylfuran with broad-spectrum antibacterial activity” (Bioorg Med Chem, 2013) can be followed below.

≈ marks a conversion by molar mass, not a printed value. Calls of active or inactive are those of the source. A value given as a limit tells only on which side of the number the result lay.

The term IC50 denotes the concentration at which inhibition is half-maximal. For orientation: inhibition means the percentage by which the read-out fell short of the control. The half-life is the time needed for the level to fall by half in the phase considered. Read a low half-life as fast loss.

Series [1] can be described thus: Cytotoxicity against human SW707 cells after 72 hrs by crystal violet staining method. Type of series: ADME, cell-based. As to conditions: SW707, 72 h.
Series [2] relates to CAPAN-1. Nature of the series: Cytotoxicity against human Capan1 cells after 72 hrs by crystal violet staining method. Type of series: ADME, cell-based. The settings on record: CAPAN-1, 72 h.
For series [3], the system named is Ca-Ski. Nature of the series: Cytotoxicity against human CaSki cells after 72 hrs by crystal violet staining method. Type of series: ADME, cell-based.
Series [4] deals with Calu-6. Nature of the series: Cytotoxicity against human Calu6 cells after 72 hrs by crystal violet staining method. Type of series: ADME, cell-based. As to conditions: Calu-6, 72 h.
Series [5] has as its system MeWo. The series can be described thus: Cytotoxicity against human MeWo cells after 72 hrs by crystal violet staining method. Type of series: ADME, cell-based.
The test system of series [6] is A-431. Nature of the series: Cytotoxicity against human A431 cells after 72 hrs by crystal violet staining method. Type of series: ADME, cell-based. The settings on record: A-431, 72 h.
Series [7] can be described thus: Cytotoxicity against human Flow 2002 cells after 72 hrs by crystal violet staining method. Type of series: ADME, cell-based. As to conditions: Flow 2002, 72 h.
For series [8], the system named is HaCaT. The series can be described thus: Cytotoxicity against human HaCaT cells after 72 hrs by crystal violet staining method. Type of series: ADME, cell-based.
Series [9] has as its system Staphylococcus aureus. Nature of the series: microbe, parasite or virus in culture. Type of series: functional. The settings on record: NCTC 10442.
Series [10] has as its system Staphylococcus aureus. Nature of the series: microbe, parasite or virus in culture. As to conditions: ATCC 25923. Type of series: functional.
Series [11] is described as follows: Inhibition of Staphylococcus aureus MurA2 expressed in Escherichia coli BL21(lambdaDE3) using UNAG and PEP as substrate incubated for 10 mins prior to PEP addition measured after 60 mins by spectrophotometric analysis.
Series [12] in a line: Inhibition of Pseudomonas aeruginosa MurA expressed in Escherichia coli BL21(lambdaDE3) using UNAG and PEP as substrate incubated for 10 mins prior to PEP addition measured after 60 mins by spectrophotometric analysis.
Series [13] concerns the target UDP-N-acetylglucosamine 1-carboxyvinyltransferase (Escherichia coli K-12, UniProt P0A749, C115D). Nature of the series: Inhibition of Escherichia coli MurA C115D mutant expressed in Escherichia coli BL21(lambdaDE3) using UNAG and PEP as substrate incubated for 10 mins prior to PEP addition measured after 60 mins by spectrophotometric analysis.
For series [14], the system named is Pseudomonas aeruginosa. Nature of the series: microbe, parasite or virus in culture. The settings on record: ATCC 27853. Type of series: functional.
Series [15] relates to Escherichia coli. The series can be described thus: microbe, parasite or virus in culture. The settings on record: ATCC 25922. Type of series: functional.
Series [16] has as its system Dengue virus. As to conditions: at 50 µM.
In series [17] the target is Prothrombin (Homo sapiens) (UniProt P00734). The settings on record: at 25 µM.
The target of series [18] is Methionine aminopeptidase 2 (Homo sapiens) (UniProt P50579). As to conditions: at 10 µM.
Methionine aminopeptidase 2 (Homo sapiens), sequence (P50579 2-478 limits assumed): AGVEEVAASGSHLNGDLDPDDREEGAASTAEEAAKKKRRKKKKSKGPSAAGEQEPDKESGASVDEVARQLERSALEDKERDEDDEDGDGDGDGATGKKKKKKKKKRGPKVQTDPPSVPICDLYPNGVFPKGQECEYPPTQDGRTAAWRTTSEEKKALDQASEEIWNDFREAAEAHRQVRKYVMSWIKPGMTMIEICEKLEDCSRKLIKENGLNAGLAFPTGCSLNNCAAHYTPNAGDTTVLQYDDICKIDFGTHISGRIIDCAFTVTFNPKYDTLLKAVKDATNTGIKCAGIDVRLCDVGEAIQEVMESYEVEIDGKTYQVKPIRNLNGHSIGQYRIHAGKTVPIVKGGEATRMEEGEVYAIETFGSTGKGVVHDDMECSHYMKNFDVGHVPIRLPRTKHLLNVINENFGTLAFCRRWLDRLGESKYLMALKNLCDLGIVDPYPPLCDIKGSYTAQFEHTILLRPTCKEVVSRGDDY
Series [19] concerns the target Methionine aminopeptidase 1 (Homo sapiens) (UniProt P53582). The settings on record: at 10 µM.
Series [20] deals with Escherichia coli. As to conditions: at 10 µM.
For series [21], the target named is UDP-N-acetylglucosamine 1-carboxyvinyltransferase (Escherichia coli K-12, UniProt P0A749). The series can be described thus: Inhibition of Escherichia coli MurA expressed in Escherichia coli BL21(lambdaDE3) using UNAG and PEP as substrate incubated for 10 mins prior to PEP addition measured after 60 mins by spectrophotometric analysis.
UDP-N-acetylglucosamine 1-carboxyvinyltransferase (Escherichia coli K-12, UniProt P0A749), sequence (P0A749 whole entry): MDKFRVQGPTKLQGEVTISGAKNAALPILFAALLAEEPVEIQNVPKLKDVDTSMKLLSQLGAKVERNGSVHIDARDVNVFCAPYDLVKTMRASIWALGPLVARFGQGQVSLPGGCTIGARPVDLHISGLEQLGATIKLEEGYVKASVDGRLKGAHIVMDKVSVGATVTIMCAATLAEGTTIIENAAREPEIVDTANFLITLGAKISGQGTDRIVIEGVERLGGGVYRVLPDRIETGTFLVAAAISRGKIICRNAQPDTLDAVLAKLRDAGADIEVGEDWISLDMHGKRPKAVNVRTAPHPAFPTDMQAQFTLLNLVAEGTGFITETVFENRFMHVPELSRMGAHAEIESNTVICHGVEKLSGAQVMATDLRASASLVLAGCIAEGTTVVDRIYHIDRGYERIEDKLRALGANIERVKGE
Series [22] is described as follows: Induction of GSSG formation in citrate buffer at 100 uM by RP-LC/MS analysis.
Series [23] is described as follows: Induction of GSH-adduct formation in citrate buffer at100 uM by RP-LC/MS analysis. As to conditions: 100 µM.
Series [24] relates to UDP-N-acetylglucosamine 1-carboxyvinyltransferase (Escherichia coli K-12), P0A749 [C115D]. Nature of the series: Inhibition of Escherichia coli MurA C115D mutant expressed in Escherichia coli BL21(lambdaDE3) using UNAG and PEP as substrate at 50 to 500 uM incubated for 30 mins by 2,2'-dithiopyridine based spectrophotometric analysis. In outline:
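MurA (wild-type or C115D) was incubated with test compound at an equimolar ratio or 10-fold excess in 50 mM Tris pH 7.8 at room temperature for 30 min. 2,2'-Dithiodipyridine was then added in 0.5 M citrate pH 4 with 6 M urea for 30 min and quenched with 4% TFA. 2-Thiopyridone was measured by HPLC at 342 nm against a compound-free control.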

For series [25], the target named is UDP-N-acetylglucosamine 1-carboxyvinyltransferase (Escherichia coli K-12) (UniProt P0A749). As to conditions: 100 nM.
UDP-N-acetylglucosamine 1-carboxyvinyltransferase (Escherichia coli K-12), sequence (P0A749 whole entry): as above
Series [26] has the same target. As to conditions: 200 nM.
Series [27] in a line: Half life of the compound in citrate buffer at pH 6.
A short description of series [28]: Half life of the compound in tris buffer at pH 7.8.
A short description of series [29]: Cytotoxicity against human lymphoblastoid cells assessed as cell vaibility at 46 uM. Type of series: cell-based. The settings on record: read-out: Activity.

UDP-N-acetylglucosamine 1-carboxyvinyltransferase (Escherichia coli K-12, UniProt P0A749, C115D), sequence (P0A749 whole entry C115D): as the sequence (P0A749 whole entry) above, with C115D counted along it
UDP-N-acetylglucosamine 1-carboxyvinyltransferase (Escherichia coli K-12), P0A749 [C115D], sequence (P0A749 whole entry C115D): as the sequence (P0A749 whole entry) above, with C115D counted along it

As to `C=C1C(=O)O[C@@H]2/C=C(\CO)CC/C=C(\C)C[C@H](OC(=O)C(=C)[C@H](O)CO)[C@@H]12` [CNICIN], the IC50 is at least 100 µM in series [1]; 93 µM in series [2]; at least 100 µM in series [3]; 44 µM in series [4]; at least 100 µM in series [5]; 27 µM in series [6]. In addition, the IC50 in series [7] was 82 µM; in series [8], 80 µM; in series [11] (read-out: IC50) it was 20.4 µM; in [12] (read-out: IC50), 10.3 µM; in series [13] it was “Not Active”. In addition, the MIC in series [9], in series [10], in [14] and in series [15] was above 32 µg/mL throughout. In addition, the inhibition entry in series [16], in [17], in series [19] and in [20] was “inactive” in each case. Moreover, the inhibition in series [18] amounted to 9%.

With `O=[N+]([O-])CBr` [BROMO(NITRO)METHANE], the IC50 in series [1] was 73 µM; in series [2], 69 µM; in series [3], 99 µM; in [4], 23 µM; in series [5], 40 µM; in [6], 38 µM. Further, the IC50 is 14 µM in series [7]; 25 µM in series [8]; 6.2 µM in [11] (read-out: IC50); 4 µM in [12] (read-out: IC50); 7.8 µM in series [13] (read-out: IC50); 4.6 µM in [21] (read-out: IC50). Besides, the MIC was 2 µg/mL (≈ 14.3 µM) in [9], 2 µg/mL (≈ 14.3 µM) in series [10], 0.5 µg/mL (≈ 3.57 µM) in series [14] and 1 µg/mL (≈ 7.15 µM) in series [15]. Moreover, the values for the Activity entry in series [22] and in series [23] were “Not Active” and “Active”, respectively. Also, the inhibition result in series [16], in [17] and in series [19] was “inactive” each time. For the same compound, the inhibition in [18] was 22%; in series [20] it was 85%.

On to `O=Cc1ccc(Br)o1`, for which the IC50 in series [1], in series [2], in series [3], in series [4], in series [5] and in [6] was at least 100 µM throughout. For the same compound, the IC50 is at least 100 µM in series [7]; at least 100 µM in [8]; “Not Active” in [11]; “Not Active” in series [12]; “Not Active” in series [13]; “Not Active” in [21]. The MIC in series [9], in series [10], in series [14] and in [15] was above 32 µg/mL each time. Besides, the outcome in [22] and in [23] was Active. Besides, the inhibition result in series [16], in [17], in series [18], in [19] and in series [20] was “inactive” throughout.

On to `C[C@@H]1O[C@@H]1P(=O)(O)O` [FOSFOMYCIN], for which the IC50 in series [1], in [2], in series [3], in series [4], in series [5] and in series [6] was at least 100 µM in each case. Besides, the IC50 in series [7] is at least 100 µM; in [8], at least 100 µM; in series [11] (read-out: IC50) it was 1.1 µM; in series [12] (read-out: IC50) it was 10.5 µM; in series [13] it was “Not Active”; in series [21] (read-out: IC50), 0.1 µM. The MIC was determined as 4 µg/mL (≈ 29 µM) in series [9], 4 µg/mL (≈ 29 µM) in [10], 1 µg/mL (≈ 7.24 µM) in [14] and 2 µg/mL (≈ 14.5 µM) in series [15]. Besides, the inhibition entry in series [24], in series [16], in series [17], in [18], in series [19] and in series [20] was “inactive” throughout. Further, the inhibition result in series [26] is “inactive”. Besides, in series [25], the inhibition result was “tde”.

In the case of `C[N+](=O)[O-]` [NITROMETHANE], the IC50 in [1], in series [2], in [3], in series [4], in [5] and in [6] was at least 100 µM in each case. Also, the IC50 is at least 100 µM in series [7]; at least 100 µM in series [8]; “Not Active” in series [11]; “Not Active” in series [12]; “Not Active” in [13]; “Not Active” in series [21]. Also, the MIC in series [9] is above 32 µg/mL; in series [10], 8 µg/mL (≈ 131 µM); in series [14], 8 µg/mL (≈ 131 µM); in series [15] it was 32 µg/mL (≈ 524 µM). The inhibition entry in series [16], in series [17], in [18], in series [19] and in series [20] was “inactive” in each case.

On to `O=[N+]([O-])/C=C/c1ccc(Br)o1`, for which the IC50 in series [1] is 22 µM; in series [2] it was 19 µM; in series [3], 18 µM; in series [4], 5 µM; in [5], 21 µM; in series [6], 12 µM. For the same compound, the IC50 was 6 µM in series [7]; 15 µM in series [8]; 20.7 µM in series [11] (read-out: IC50); 20.3 µM in [12] (read-out: IC50); 23.8 µM in series [13] (read-out: IC50); 27.3 µM in [21] (read-out: IC50). Besides, the MIC is 2 µg/mL (≈ 9.17 µM) in [9], 2 µg/mL (≈ 9.17 µM) in series [10], 4 µg/mL (≈ 18.3 µM) in series [14] and 2 µg/mL (≈ 9.17 µM) in series [15]. In addition, the Activity entry in series [22] is listed as “Active”; in series [23], “Not Active”. Also, the half-life in series [27] is 116 h; in series [28], 58 h. Moreover, the viability at 46 µM in series [29] is above 70%. Also, the inhibition in series [16] came out at 26%; in [17] it was 19%; in series [18], 7%; in series [20], 30%. For the same compound, in series [19], the inhibition result was “inactive”.
